Measurements from ChEMBL document CHEMBL4814057, “4-4-(Anilinomethyl)-3-[4-(trifluoromethyl)phenyl]-1H-pyrazol-1-ylbenzoic acid derivatives as potent anti-gram-positive bacterial agents” (Eur J Med Chem, 2021).
Values after ≈ are worked out from the molar mass of the structure shown. Active and inactive are the calls of the source. The rule behind the calls is not given here.

How the values were obtained:
Staphylococcus aureus [1] = test: Inhibition of RNA synthesis in Staphylococcus aureus ATCC 29213 at 8 times MIC measured by liquid scintillation counter; assay type: functional
How it was run: (§1)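 Early-exponential cells in CAMHB added to drug (40x stock) in triplicate, with a no-drug control. After 30 min pre-incubation at room temperature, [3H]thymidine 3.0 µCi/tube (DNA) or [3H]uridine 0.5 µCi/tube (RNA) added for 30 min at room temperature. Stopped with cold TCA, precipitate filtered and washed, then scintillation counted.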

Staphylococcus aureus [2] = test: Inhibition of DNA synthesis in Staphylococcus aureus ATCC 29213 at 8 times MIC measured by liquid scintillation counter; assay type: functional; how it was run: as §1
Staphylococcus aureus [3] = test: Antibacterial activity against vancomycin-intermediate resistant Staphylococcus aureus ATCC 700699 assessed as bacterial growth between 7 passages measured 14 to 21 days by broth dilution method; assay type: functional, organism-based; details: time 14-21 day
Staphylococcus aureus [4] = test: Antibacterial activity against vancomycin-intermediate susceptible Staphylococcus aureus ATCC 25923 assessed as bacterial growth inhibition between 7 passages by broth dilution method; assay type: functional, organism-based
Enterococcus faecalis [5] = test: Antibacterial activity against vancomycin-intermediate Enterococcus faecalis ATCC 29212 assessed as bacterial growth inhibition by measuring fold increase in MIC after 7 passages by broth dilution method; assay type: functional, organism-based
Staphylococcus aureus [6] = test: Antibacterial activity against methicillin resistant Staphylococcus aureus ATCC 700699 persisters assessed as reduction in viability at 64 times MIC by colony counting method; assay type: functional, organism-based
How it was run: (§2)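 Stationary-phase S. aureus from overnight CAMHB culture (35 °C, 200 rpm), washed thrice in PBS, diluted to ~5 × 10^8 CFU/ml. Incubated with antibiotic at 35 °C, 200 rpm. Aliquots taken at set times, washed, serially diluted in PBS, drop-plated (6 × 6) on TSA with 5% sheep blood. Colonies counted after 18–20 h at 35 °C. Triplicates.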

Staphylococcus aureus [7] = test: Antimicrobial activity against methicillin-susceptible Staphylococcus aureus ATCC 25923 assessed as bacterial growth inhibitions by CLSI protocol based microdilution method; assay type: functional
Staphylococcus aureus [8] = test: Antimicrobial activity against antibiotic-resistant Staphylococcus aureus BM-2312 assessed as bacterial growth inhibitions by CLSI protocol based microdilution method; assay type: functional
Staphylococcus aureus [9] = test: Antimicrobial activity against methicillin-resistant Staphylococcus aureus ATCC 700699 assessed as bacterial growth inhibitions by CLSI protocol based microdilution method; assay type: functional
Bacillus subtilis = test: Antimicrobial activity against Bacillus subtilis ATCC 6623 assessed as bacterial growth inhibitions by CLSI protocol based microdilution method; assay type: functional
How it was run: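 Broth microdilution starting at 50 µg/ml with 2-fold serial dilutions; run in triplicate.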

Enterococcus faecium [10] = test: Antimicrobial activity against vancomycin-resistant Enterococcus faecium ATCC 700221 assessed as bacterial growth inhibitions by CLSI protocol based microdilution method; assay type: functional
Staphylococcus aureus [11] = test: Antibiofilm activity against Staphylococcus aureus UAMS-1 assessed as destruction catheter-associated biofilm formation measured after 48 hrs (reference value: 1.53 x 10^8); assay type: functional
How it was run: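 Plasma-coated catheters colonised for 24 h at 37 °C with gentle shaking, starting from ~1 × 10^7 CFU of MSSA UAMS-1 in biofilm medium (TSB plus glucose and NaCl). […] Medium renewed at 24 h. Catheters (n = 3) sonicated at 48 h and plated on TSA for CFU per catheter.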

Staphylococcus aureus [12] = test: Antibacterial activity against methicillin resistant Staphylococcus aureus ATCC 700699 persisters assessed as reduction in viability at 16 times MIC by colony counting method; assay type: functional, organism-based; how it was run: as §2
Enterococcus faecium [13] = test: Antimicrobial activity against vancomycin-resistant Enterococcus faecium clinical isolate 1088051 by CLSI-based broth microdilution assay; assay type: functional
Enterococcus faecium [14] = test: Antimicrobial activity against vancomycin-resistant Enterococcus faecium clinical isolate 1091563 by CLSI-based broth microdilution assay; assay type: functional
Enterococcus faecium [15] = test: Antimicrobial activity against vancomycin-resistant Enterococcus faecium clinical isolate 1091720 by CLSI-based broth microdilution assay; assay type: functional
Enterococcus faecium [16] = test: Antimicrobial activity against vancomycin-resistant Enterococcus faecium clinical isolate 1094112 by CLSI-based broth microdilution assay; assay type: functional
Enterococcus faecium [17] = test: Antimicrobial activity against vancomycin-resistant Enterococcus faecium clinical isolate 1100440 by CLSI-based broth microdilution assay; assay type: functional
Enterococcus faecium [18] = test: Antimicrobial activity against vancomycin-resistant Enterococcus faecium clinical isolate 1088168 by CLSI-based broth microdilution assay; assay type: functional
Enterococcus faecium [19] = test: Antimicrobial activity against vancomycin-resistant Enterococcus faecium clinical isolate 1088228 by CLSI-based broth microdilution assay; assay type: functional
Enterococcus faecium [20] = test: Antimicrobial activity against vancomycin-resistant Enterococcus faecium clinical isolate 1088925 by CLSI-based broth microdilution assay; assay type: functional
Enterococcus faecium [21] = test: Antimicrobial activity against vancomycin-resistant Enterococcus faecium clinical isolate 1089544 by CLSI-based broth microdilution assay; assay type: functional
Enterococcus faecium [22] = test: Antimicrobial activity against vancomycin-resistant Enterococcus faecium clinical isolate 1091282 by CLSI-based broth microdilution assay; assay type: functional
Staphylococcus aureus [23] = test: Antimicrobial activity against methicillin-sensitive Staphylococcus aureus ATCC 29213 by CLSI-based broth microdilution assay; assay type: functional
Staphylococcus aureus [24] = test: Antimicrobial activity against methicillin-sensitive Staphylococcus aureus clinical isolate 1088105 by CLSI-based broth microdilution assay; assay type: functional
Staphylococcus aureus [25] = test: Antimicrobial activity against methicillin-sensitive Staphylococcus aureus clinical isolate 1088626 by CLSI-based broth microdilution assay; assay type: functional
Staphylococcus aureus [26] = test: Antimicrobial activity against methicillin-resistant Staphylococcus aureus clinical isolate 1088064 by CLSI-based broth microdilution assay; assay type: functional
Staphylococcus aureus [27] = test: Antimicrobial activity against methicillin-resistant Staphylococcus aureus clinical isolate 1088610 by CLSI-based broth microdilution assay; assay type: functional
Staphylococcus aureus [28] = test: Antimicrobial activity against methicillin-resistant Staphylococcus aureus clinical isolate 1088888 by CLSI-based broth microdilution assay; assay type: functional
Staphylococcus aureus [29] = test: Antimicrobial activity against methicillin-resistant Staphylococcus aureus clinical isolate 1089106 by CLSI-based broth microdilution assay; assay type: functional
Staphylococcus aureus [30] = test: Antimicrobial activity against Staphylococcus aureus ATCC 29213 assessed as inhibition of cell wall synthesis at 8 times MIC measured by liquid scintillation counter; assay type: functional
How it was run: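 Early-exponential S. aureus ATCC 29213 resuspended in M9 minimal medium. Drug added at 8x MIC, pre-incubated 30 min at 37 °C. [14C]N-acetylglucosamine (0.4 µCi/reaction) added, 45 min at 37 °C. Stopped with 8% SDS, heated 95 °C for 30 min, spotted onto nitrocellulose filters, washed with 0.1% SDS. Counted by liquid scintillation. Triplicate.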

Staphylococcus aureus [31] = test: Antibacterial activity against vancomycin-intermediate susceptible Staphylococcus aureus ATCC 25923 assessed as bacterial growth inhibition by measuring fold increase in MIC between 8 passages by broth dilution method; assay type: functional
Enterococcus faecalis [32] = test: Antimicrobial activity against vancomycin-susceptible Enterococcus faecalis ATCC 29212 assessed as bacterial growth inhibitions by CLSI protocol based microdilution method

CO[C@H]1/C=C/O[C@@]2(C)Oc3c(C)c(O)c4c(O)c(c(/C=N/N5CCN(C)CC5)c(O)c4c3C2=O)NC(=O)/C(C)=C\C=C\[C@H](C)[C@H](O)[C@@H](C)[C@@H](O)[C@@H](C)[C@H](OC(C)=O)[C@@H]1C [RIFAMPIN]
inhibition (INH) (Staphylococcus aureus [1]): 76.3%

O=C(O)c1cn(C2CC2)c2cc(N3CCNCC3)c(F)cc2c1=O [CIPROFLOXACIN]
inhibition (INH) (Staphylococcus aureus [2]): 86.2%
Activity (Staphylococcus aureus [3]): inactive
Activity (Staphylococcus aureus [4]): inactive
Activity (Enterococcus faecalis [5]): inactive

CN[C@H](CC(C)C)C(=O)N[C@H]1C(=O)N[C@@H](CC(N)=O)C(=O)N[C@H]2C(=O)N[C@H]3C(=O)N[C@H](C(=O)N[C@H](C(=O)O)c4cc(O)cc(O)c4-c4cc3ccc4O)[C@H](O)c3ccc(c(Cl)c3)Oc3cc2cc(c3O[C@@H]2O[C@H](CO)[C@@H](O)[C@H](O)[C@H]2O[C@H]2C[C@](C)(N)[C@H](O)[C@H](C)O2)Oc2ccc(cc2Cl)[C@H]1O [VANCOMYCIN]
Activity (Staphylococcus aureus [6]): inactive
MIC (Staphylococcus aureus [7]): 0.78 µg/mL (≈ 0.538 µM)
MIC (Staphylococcus aureus [8]): 0.78 µg/mL (≈ 0.538 µM)
MIC (Staphylococcus aureus [9]): 3.12 µg/mL (≈ 2.15 µM)
MIC (Bacillus subtilis): 0.19 µg/mL (≈ 0.131 µM)
MIC (Enterococcus faecium [10]): > 50 µg/mL
Activity (Staphylococcus aureus [11]): 1.16 10^7CFU
Activity (Staphylococcus aureus [12]): inactive
MIC (Enterococcus faecium [13]): 64 µg/mL (≈ 44.2 µM)
MIC (Enterococcus faecium [14]): 64 µg/mL (≈ 44.2 µM)
MIC (Enterococcus faecium [15]): 64 µg/mL (≈ 44.2 µM)
MIC (Enterococcus faecium [16]): > 64 µg/mL
MIC (Enterococcus faecium [17]): > 64 µg/mL
MIC (Enterococcus faecium [18]): > 64 µg/mL
MIC (Enterococcus faecium [19]): > 64 µg/mL
MIC (Enterococcus faecium [20]): > 64 µg/mL
MIC (Enterococcus faecium [21]): > 64 µg/mL
MIC (Enterococcus faecium [22]): > 64 µg/mL
MIC (Staphylococcus aureus [23]): 0.25 µg/mL (≈ 0.173 µM)
MIC (Staphylococcus aureus [24]): 0.25 µg/mL (≈ 0.173 µM)
MIC (Staphylococcus aureus [25]): 0.25 µg/mL (≈ 0.173 µM)
MIC (Staphylococcus aureus [26]): 64 µg/mL (≈ 44.2 µM)
MIC (Staphylococcus aureus [27]): 64 µg/mL (≈ 44.2 µM)
MIC (Staphylococcus aureus [28]): > 64 µg/mL
MIC (Staphylococcus aureus [29]): 64 µg/mL (≈ 44.2 µM)
inhibition (INH) (Staphylococcus aureus [30]): 87.3%
Activity (Staphylococcus aureus [31]): inactive
MIC (Enterococcus faecalis [32]): 3.12 µg/mL (≈ 2.15 µM)
